Results from ChEMBL document CHEMBL3393033, “6-(Azaindol-2-yl)pyridine-3-sulfonamides as potent and selective inhibitors targeting hepatitis C virus NS4B” (Bioorg Med Chem Lett, 2015).

How the values were obtained:
[1] = test system: Hepatitis C virus; experiment: Antiviral activity against genotype 1b Hepatitis C virus bicistronic replicon Con1 infected in human HuH7 cells after 3 days by RT-PCR analysis; assay type: functional, cell-based, Hepacivirus hominis; conditions: genotype 1b Con1, Huh-7, 72 h
Procedure, shortened: (§1)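 Huh7 cells carrying a genotype 1b (Con1) bicistronic HCV replicon seeded at 5000 cells/well. Compound added at a final DMSO concentration of 0.5%, then incubated at 37°C for 3 days. Replicon RNA, and GAPDH RNA as the endogenous selectivity control, quantified by real-time RT-PCR. Values are the average of at least two independent determinations.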

[2] = Toxicity in human HuH7 cells infected with genotype 1b Hepatitis C virus bicistronic replicon Con1 assessed as reduction in GAPDH RNA after 3 days by RT-PCR analysis; assay type: cell-based, Huh-7; procedure, shortened: as §1
[3] = Ratio of plasma concentration in Sprague-Dawley rat at 10 mg/kg, po administered as single dose after 6 hrs to EC50 for genotype 1b Hepatitis C virus bicistronic replicon Con1 infected in human HuH7 cells; assay type: ADME, organism-based, Huh-7; set-up: dose 10 mg/kg, route oral; conditions: in vivo
Procedure, shortened: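 Male Sprague Dawley rats (n = 2) received a single 10 mg/kg oral dose in 0.4% hydroxypropyl methylcellulose suspension. Plasma concentration at 6 h post-dose was measured by LC-MS/MS and divided by the Con1 1b replicon EC₅₀ from the Huh7 RT-PCR assay.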

[4] = Ratio of drug level in liver to plasma Sprague-Dawley rat plasma at 10 mg/kg, po administered as single dose by LC-MS/MS analysis; assay type: ADME, organism-based; set-up: dose 10 mg/kg, route oral
Procedure, shortened: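 Male Sprague Dawley rats (n = 2) received 10 mg/kg orally as a suspension in 0.4% hydroxypropyl methylcellulose, after lyophilization from acetonitrile/water (1:1). Liver and plasma concentrations were measured at 6 h post-dose by LC-MS/MS and expressed as a liver/plasma ratio.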

[5] = Ratio of plasma concentration in po dosed monkey at 8 hrs to EC50 for genotype 1b Hepatitis C virus bicistronic replicon Con1 infected in human Huh7 cells; assay type: ADME, organism-based, Huh-7; conditions: in vivo
Procedure, shortened: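 Monkeys: male cynomolgus (n = 2) dosed orally at 3 mg/kg as a suspension in 0.4% hydroxypropyl methylcellulose. Plasma level at 8 h post-dose was measured by LC-MS/MS and expressed relative to the replicon 1b EC₅₀.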

[6] = Ratio of plasma concentration in po dosed dog at 8 hrs to EC50 for genotype 1b Hepatitis C virus bicistronic replicon Con1 infected in human Huh7 cells; assay type: ADME, organism-based, Huh-7; conditions: in vivo
Procedure, shortened: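 Dogs: male beagles (n = 2) dosed orally at 2 mg/kg as a suspension in 0.4% hydroxypropyl methylcellulose. Plasma concentration at 8 h post-dose was measured by LC-MS/MS and divided by the replicon 1b EC₅₀.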

[7] = AUC (0 to 24 hrs) in monkey at 3 mg/kg, po by LC-MS/MS analysis; conditions: cynomolgus monkey, plasma
[8] = AUC (0 to 6 hrs) in Sprague-Dawley rat plasma at 10 mg/kg, po administered as single dose by LC-MS/MS analysis; assay type: ADME, organism-based; set-up: time < 6 hr, dose 10 mg/kg, route oral
Procedure, shortened: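 Male Sprague Dawley rats (n = 2) were dosed once orally at 10 mg/kg. Compound was lyophilized from acetonitrile/water (1:1) and given as a suspension in 0.4% hydroxypropyl methylcellulose. Plasma was sampled at 30 min and at 1, 2, 3, 4 and 6 h post-dose for LC-MS/MS. AUC is over 0–6 h.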

[9] = AUC (0 to 24 hrs) in dog plasma at 2 mg/kg, po by LC-MS/MS analysis; assay type: ADME, organism-based, Canis lupus familiaris; set-up: time < 24 hr, dose 2 mg/kg, route oral
Procedure, shortened: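 Male beagle dogs (n = 2) were dosed orally at 2 mg/kg. Compound was lyophilized from acetonitrile/water (1:1) and given as a suspension in 0.4% hydroxypropyl methylcellulose. Plasma was collected at 30 min and at 1, 2, 4, 8 and 24 h for LC-MS/MS.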

SMILES	EC50 [1]	IC50 at 3 days [2]	Ratio [3]	Kp [4]	Ratio [5]	Ratio [6]	AUC(0-t) at 24 h [7]	AUC(0-t) at 6 h [8]	AUC(0-t) at 24 h [9]
Cc1cnc2c(c1)c(C#N)c(-c1ncc(S(=O)(=O)N[C@@H](C)C(F)(F)F)cn1)n2C1CCC1	160 nM	> 10000 nM	–	–	–	–	–	–	–
C[C@H](NS(=O)(=O)c1ccc(-c2c(C#N)c3cc(C(F)(F)F)cnc3n2C2CCC2)nc1)C(F)(F)F	2 nM	> 10000 nM	503	44	105	125	5.44 µM·h	5.83 µM·h	8.16 µM·h
Cc1ccc2c(C#N)c(-c3ccc(S(=O)(=O)N[C@@H](C)C(F)(F)F)cn3)n(C3CCC3)c2n1	87 nM	> 10000 nM	–	–	–	–	–	–	–
COc1cnc2c(c1)c(C#N)c(-c1ccc(S(=O)(=O)N[C@@H](C)C(F)(F)F)cn1)n2C1CCCC1	150 nM	> 10000 nM	–	–	–	–	–	–	–
COc1cnc2c(c1)c(C#N)c(-c1ccc(S(=O)(=O)N[C@@H](C)C(F)(F)F)cn1)n2CC1CC1	300 nM	7900 nM	–	–	–	–	–	–	–
CCCOc1cnc2c(c1)c(C#N)c(-c1ccc(S(=O)(=O)N[C@@H](C)C(F)(F)F)cn1)n2C1CCC1	2150 nM	> 10000 nM	–	–	–	–	–	–	–
C[C@H](NS(=O)(=O)c1ccc(-c2c(C#N)c3cc(Cl)cnc3n2C2CCC2)nc1)C(F)(F)F	17 nM	> 10000 nM	22	23	2	12	1.03 µM·h	2.39 µM·h	4.08 µM·h
CC(C)Oc1cnc2c(c1)c(C#N)c(-c1ccc(S(=O)(=O)N[C@@H](C)C(F)(F)F)cn1)n2C1CCC1	7600 nM	> 10000 nM	–	–	–	–	–	–	–
COc1ccc2c(C#N)c(-c3ccc(S(=O)(=O)N[C@@H](C)C(F)(F)F)cn3)n(C3CCC3)c2n1	960 nM	9700 nM	–	–	–	–	–	–	–
Cc1cnc2c(C#N)c(-c3ccc(S(=O)(=O)N[C@@H](C)C(F)(F)F)cn3)n(C3CCC3)c2c1	119 nM	> 10000 nM	–	–	–	–	–	–	–
CCc1cnc2c(c1)c(C#N)c(-c1ccc(S(=O)(=O)N[C@@H](C)C(F)(F)F)cn1)n2C1CCC1	15 nM	> 5160 nM	27	13	–	–	–	2.63 µM·h	–
C[C@H](NS(=O)(=O)c1ccc(-c2c(C#N)c3cc(F)cnc3n2C2CCC2)nc1)C(F)(F)F	46 nM	> 10000 nM	23	6	–	–	–	8.78 µM·h	–
Cc1cc2c(C#N)c(-c3ccc(S(=O)(=O)N[C@@H](C)C(F)(F)F)cn3)n(C3CCC3)c2cn1	1400 nM	> 10000 nM	–	–	–	–	–	–	–
Cc1cnc2c(c1)c(C#N)c(-c1ccc(S(=O)(=O)N[C@@H](C)C(F)(F)F)cn1)n2C1CCC1	13 nM	> 10000 nM	55	9	1	14	0.641 µM·h	6.92 µM·h	5.67 µM·h
C[C@H](NS(=O)(=O)c1ccc(-c2c(C#N)c3ccc(Cl)nc3n2C2CCC2)nc1)C(F)(F)F	700 nM	6300 nM	–	–	–	–	–	–	–
